Results reported in ChEMBL document CHEMBL3525907, “Studies on the metabolism and biological activity of the epimers of sulindac” (Drug Metab Dispos, 2011).
Calls of active or inactive are those of the source. The calls are words filed in the database; no cut-off is given here.

Legend:
[1] = molecular target: Cytochrome P450 2C8 (Homo sapiens, UniProt P10632); assay: Drug metabolism assessed as human recombinant CYP2C8-mediated sulindac sulfone formation measured per pmol of protein at 200 uM after 90 mins by HPLC analysis; type: ADME; details: recombinant enzyme, 1.5 h
How it was run: (§1)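 Recombinant rat or human P450 Supersomes (some with cytochrome b5, variable reductase) incubated with (R)-sulindac at 500 μM or (S)-sulindac at 200 μM plus NADPH-regenerating system in 100 mM potassium phosphate pH 7.4 at 37°C, linear up to 90 min; acetonitrile stop; sulfone by C18 HPLC at 330 nm; ≥3 runs; pmol/pmol enzyme/h, mean ± S.E.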

[2] = molecular target: Cytochrome P450 2C9 (Homo sapiens, UniProt P11712); assay: Drug metabolism assessed as human recombinant CYP2C9-mediated sulindac sulfone formation measured per pmol of protein at 200 uM after 90 mins by HPLC analysis; type: ADME; details: recombinant enzyme, 1.5 h; how it was run: as §1
[3] = molecular target: Cytochrome P450 2C19 (Homo sapiens, UniProt P33261); assay: Drug metabolism assessed as human recombinant CYP2C19-mediated sulindac sulfone formation measured per pmol of protein at 200 uM after 90 mins by HPLC analysis; type: ADME; details: recombinant enzyme, 1.5 h; how it was run: as §1
[4] = molecular target: Cytochrome P450 1B1 (Homo sapiens, UniProt Q16678); assay: Drug metabolism assessed as human recombinant CYP1B1-mediated sulindac sulfone formation measured per pmol of protein at 200 uM after 90 mins by HPLC analysis; type: ADME; details: recombinant enzyme, 1.5 h; how it was run: as §1
[5] = molecular target: Cytochrome P450 1A1 (Rattus norvegicus, UniProt P00185); assay: Drug metabolism assessed as rat recombinant CYP1A1-mediated sulindac sulfone formation measured per pmol of protein at 200 uM after 90 mins by HPLC analysis; type: ADME; details: recombinant enzyme, 1.5 h; how it was run: as §1
[6] = molecular target: Cytochrome P450 2D6 (Homo sapiens, UniProt P10635); assay: Drug metabolism assessed as human recombinant CYP2D6-mediated sulindac sulfone formation measured per pmol of protein at 200 uM after 90 mins by HPLC analysis; type: ADME; details: recombinant enzyme, 1.5 h; how it was run: as §1
[7] = molecular target: Mitochondrial peptide methionine sulfoxide reductase (Rattus norvegicus, UniProt Q923M1); assay: Drug metabolism in rat liver S100 fraction assessed as MSRA-mediated reduced product formation measured per mg of protein at 200 uM by HPLC analysis; type: ADME, tissue-based
[8] = molecular target: Cytochrome P450 2B1 (Rattus norvegicus, UniProt P00176); assay: Drug metabolism assessed as rat recombinant CYP2B1-mediated sulindac sulfone formation measured per pmol of protein at 200 uM after 90 mins by HPLC analysis; type: ADME; details: recombinant enzyme, 1.5 h; how it was run: as §1
[9] = molecular target: Cytochrome P450 3A2 (Rattus norvegicus, UniProt P05183); assay: Drug metabolism assessed as rat recombinant CYP3A2-mediated sulindac sulfone formation measured per pmol of protein at 200 uM after 90 mins by HPLC analysis; type: ADME; details: recombinant enzyme, 1.5 h; how it was run: as §1
[10] = system: MRC5; assay: Cytoprotective activity in TBHP-induced human MRC5 cells at 500 uM incubated for 48 hrs prior to TBHP-challenge measured after 2 hrs; type: functional, cell-based
How it was run: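 Normal lung cells preincubated 48 h with 500 μM (R)- or (S)-sulindac or no drug, then challenged with TBHP; viability expressed as percent of cells not exposed to TBHP; mean and S.E. of five repeats; p < 0.05 versus no-drug controls.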

[11] = molecular target: Cytochrome P450 1A2 (Rattus norvegicus, UniProt P04799); assay: Drug metabolism assessed as rat recombinant CYP1A2-mediated sulindac sulfone formation measured per pmol of protein at 200 uM after 90 mins by HPLC analysis; type: ADME; details: recombinant enzyme, 1.5 h; how it was run: as §1
[12] = molecular target: Cytochrome P450 1A2 (Homo sapiens, UniProt P05177); assay: Drug metabolism assessed as human recombinant CYP1A2-mediated sulindac sulfone formation measured per pmol of protein at 200 uM after 90 mins by HPLC analysis; type: ADME; details: recombinant enzyme, 1.5 h; how it was run: as §1
[13] = molecular target: Cytochrome P450 3A4 (Homo sapiens, UniProt P08684); assay: Drug metabolism assessed as human recombinant CYP3A4-mediated sulindac sulfone formation measured per pmol of protein at 200 uM after 90 mins by HPLC analysis; type: ADME; details: recombinant enzyme, 1.5 h; how it was run: as §1
[14] = system: A549; assay: Potentiation of TBHP-induced cytotoxicity in human A549 cells at 500 uM incubated for 48 hrs prior to TBHP-challenge measured after 2 hrs; type: functional, cell-based
[15] = system: Brain; assay: Drug metabolism in Sprague-Dawley rat brain treated with (S)-Sulindac at 2 mg, ip after 0.5 to 4 hrs by HPLC analysis; details: in vivo
[16] = system: Zone of skin; assay: Drug metabolism in Sprague-Dawley rat skin treated with (R)-Sulindac at 2 mg, ip after 0.5 to 4 hrs by HPLC analysis; details: in vivo
[17] = system: Plasma; assay: Drug metabolism in Sprague-Dawley rat plasma treated with (R)-Sulindac at 2 mg, ip after 0.5 to 4 hrs by HPLC analysis; details: in vivo
[18] = system: Zone of skin; assay: Drug metabolism in Sprague-Dawley rat skin treated with (S)-Sulindac at 2 mg, ip after 0.5 to 4 hrs by HPLC analysis; details: in vivo
[19] = system: Plasma; assay: Drug metabolism in Sprague-Dawley rat plasma treated with (S)-Sulindac at 2 mg, ip after 0.5 to 4 hrs by HPLC analysis; details: in vivo
[20] = system: Liver; assay: Drug metabolism in Sprague-Dawley rat liver treated with (R)-Sulindac at 2 mg, ip after 0.5 to 4 hrs by HPLC analysis; details: in vivo
[21] = system: Brain; assay: Drug metabolism in Sprague-Dawley rat brain treated with (R)-Sulindac at 2 mg, ip after 0.5 to 4 hrs by HPLC analysis; details: in vivo
[22] = system: Liver microsome; assay: Drug metabolism in rat liver microsomes at 200 µM after 60 mins by HPLC analysis in presence of NADPH; details: 1 h
[23] = system: Liver; assay: Drug metabolism in Sprague-Dawley rat liver treated with (S)-Sulindac at 2 mg, ip after 0.5 to 4 hrs by HPLC analysis; details: in vivo
[24] = Retention time in rat plasma measured after 4 hrs ip injection of sulindac; type: physicochemical, organism-based; details: in vivo

Chain of Cytochrome P450 1A2 (Rattus norvegicus, UniProt P04799) (P04799 whole entry): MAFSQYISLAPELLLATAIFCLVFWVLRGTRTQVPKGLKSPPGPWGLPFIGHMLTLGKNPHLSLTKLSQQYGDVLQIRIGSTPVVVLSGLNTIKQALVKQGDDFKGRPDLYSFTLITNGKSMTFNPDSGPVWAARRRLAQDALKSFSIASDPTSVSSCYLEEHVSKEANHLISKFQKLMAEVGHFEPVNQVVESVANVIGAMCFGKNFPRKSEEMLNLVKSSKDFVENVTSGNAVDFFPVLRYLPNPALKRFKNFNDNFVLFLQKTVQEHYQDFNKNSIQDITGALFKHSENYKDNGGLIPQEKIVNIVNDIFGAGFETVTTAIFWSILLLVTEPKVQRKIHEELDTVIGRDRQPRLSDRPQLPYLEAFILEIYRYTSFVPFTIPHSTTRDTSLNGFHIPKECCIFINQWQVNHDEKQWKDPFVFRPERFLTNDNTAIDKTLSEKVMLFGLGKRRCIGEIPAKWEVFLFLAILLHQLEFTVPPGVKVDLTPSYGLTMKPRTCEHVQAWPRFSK
Chain of Mitochondrial peptide methionine sulfoxide reductase (Q923M1 whole entry): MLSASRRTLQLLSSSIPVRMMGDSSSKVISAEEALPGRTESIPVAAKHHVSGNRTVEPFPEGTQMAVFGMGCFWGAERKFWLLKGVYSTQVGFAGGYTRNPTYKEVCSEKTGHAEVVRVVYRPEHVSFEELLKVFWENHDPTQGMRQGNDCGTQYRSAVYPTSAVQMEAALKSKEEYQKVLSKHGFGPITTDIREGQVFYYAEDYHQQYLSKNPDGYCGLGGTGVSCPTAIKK
Chain of Cytochrome P450 3A4 (P08684 whole entry): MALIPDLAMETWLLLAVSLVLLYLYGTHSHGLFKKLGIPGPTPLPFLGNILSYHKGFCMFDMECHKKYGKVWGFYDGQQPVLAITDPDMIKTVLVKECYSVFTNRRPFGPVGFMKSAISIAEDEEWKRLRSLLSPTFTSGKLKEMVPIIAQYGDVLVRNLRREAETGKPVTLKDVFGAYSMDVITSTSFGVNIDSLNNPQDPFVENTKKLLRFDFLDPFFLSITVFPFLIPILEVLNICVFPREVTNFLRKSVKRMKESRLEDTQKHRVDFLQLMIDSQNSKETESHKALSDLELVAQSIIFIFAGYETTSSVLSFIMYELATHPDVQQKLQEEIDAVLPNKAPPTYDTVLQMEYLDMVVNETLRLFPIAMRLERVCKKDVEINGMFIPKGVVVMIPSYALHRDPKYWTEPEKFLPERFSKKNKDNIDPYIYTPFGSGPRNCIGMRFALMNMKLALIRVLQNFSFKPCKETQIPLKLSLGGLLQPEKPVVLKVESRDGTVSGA
Chain of Cytochrome P450 3A2 (P05183 whole entry): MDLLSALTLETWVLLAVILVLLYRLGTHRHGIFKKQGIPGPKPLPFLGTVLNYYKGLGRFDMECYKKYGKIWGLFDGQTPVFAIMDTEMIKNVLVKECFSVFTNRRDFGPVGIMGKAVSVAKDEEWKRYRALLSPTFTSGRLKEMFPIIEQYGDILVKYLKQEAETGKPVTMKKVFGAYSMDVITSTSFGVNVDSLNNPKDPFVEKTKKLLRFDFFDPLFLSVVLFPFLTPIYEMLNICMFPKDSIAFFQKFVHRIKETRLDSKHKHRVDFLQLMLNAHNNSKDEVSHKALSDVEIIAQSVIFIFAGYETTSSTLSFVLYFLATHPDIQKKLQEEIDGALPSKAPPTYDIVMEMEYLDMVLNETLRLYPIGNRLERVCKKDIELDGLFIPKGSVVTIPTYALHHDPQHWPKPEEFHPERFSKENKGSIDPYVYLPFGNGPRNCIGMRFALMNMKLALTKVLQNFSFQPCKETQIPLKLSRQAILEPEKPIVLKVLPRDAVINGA
Chain of Cytochrome P450 2C9 (P11712 whole entry): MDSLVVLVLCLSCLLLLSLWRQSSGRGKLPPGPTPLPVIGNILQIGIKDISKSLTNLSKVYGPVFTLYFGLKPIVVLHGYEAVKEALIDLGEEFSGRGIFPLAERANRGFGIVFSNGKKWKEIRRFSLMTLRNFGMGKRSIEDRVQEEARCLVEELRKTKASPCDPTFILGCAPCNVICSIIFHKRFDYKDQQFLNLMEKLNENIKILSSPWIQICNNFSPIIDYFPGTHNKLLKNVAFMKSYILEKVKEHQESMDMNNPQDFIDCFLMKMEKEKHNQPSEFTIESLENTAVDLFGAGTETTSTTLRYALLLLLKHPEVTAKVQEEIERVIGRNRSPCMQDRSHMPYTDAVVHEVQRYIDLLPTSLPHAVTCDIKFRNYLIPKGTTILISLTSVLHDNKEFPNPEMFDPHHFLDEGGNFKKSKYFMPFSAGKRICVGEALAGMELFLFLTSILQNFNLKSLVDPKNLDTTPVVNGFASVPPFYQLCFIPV
Chain of Cytochrome P450 2C8 (P10632 whole entry): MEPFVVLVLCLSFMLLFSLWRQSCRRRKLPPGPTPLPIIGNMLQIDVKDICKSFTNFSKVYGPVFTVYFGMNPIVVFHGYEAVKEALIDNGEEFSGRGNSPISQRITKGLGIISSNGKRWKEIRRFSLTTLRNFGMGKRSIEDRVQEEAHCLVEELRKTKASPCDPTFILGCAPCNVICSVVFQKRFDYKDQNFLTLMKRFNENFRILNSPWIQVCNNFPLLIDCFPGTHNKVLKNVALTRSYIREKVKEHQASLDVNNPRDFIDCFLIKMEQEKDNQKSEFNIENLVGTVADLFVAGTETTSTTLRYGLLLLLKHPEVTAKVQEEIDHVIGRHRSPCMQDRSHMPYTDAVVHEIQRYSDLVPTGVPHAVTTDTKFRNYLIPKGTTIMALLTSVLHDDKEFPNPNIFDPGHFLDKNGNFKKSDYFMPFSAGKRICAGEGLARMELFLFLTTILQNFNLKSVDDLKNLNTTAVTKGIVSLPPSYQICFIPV
Chain of Cytochrome P450 1B1 (Q16678 whole entry): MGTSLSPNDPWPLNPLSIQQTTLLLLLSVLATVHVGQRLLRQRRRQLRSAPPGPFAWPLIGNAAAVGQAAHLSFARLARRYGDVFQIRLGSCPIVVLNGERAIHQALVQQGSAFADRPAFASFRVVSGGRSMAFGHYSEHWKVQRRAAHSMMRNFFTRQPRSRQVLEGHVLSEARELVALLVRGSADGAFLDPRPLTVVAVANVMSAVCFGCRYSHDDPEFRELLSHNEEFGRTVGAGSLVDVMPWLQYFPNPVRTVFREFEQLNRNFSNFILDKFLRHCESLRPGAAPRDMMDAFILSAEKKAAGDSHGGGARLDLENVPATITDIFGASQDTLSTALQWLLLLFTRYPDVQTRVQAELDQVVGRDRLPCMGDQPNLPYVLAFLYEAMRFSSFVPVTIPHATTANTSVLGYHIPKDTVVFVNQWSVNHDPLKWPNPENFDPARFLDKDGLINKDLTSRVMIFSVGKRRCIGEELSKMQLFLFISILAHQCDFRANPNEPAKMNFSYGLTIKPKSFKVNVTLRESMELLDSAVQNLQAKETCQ
Chain of Cytochrome P450 1A2 (Homo sapiens, UniProt P05177) (P05177 whole entry): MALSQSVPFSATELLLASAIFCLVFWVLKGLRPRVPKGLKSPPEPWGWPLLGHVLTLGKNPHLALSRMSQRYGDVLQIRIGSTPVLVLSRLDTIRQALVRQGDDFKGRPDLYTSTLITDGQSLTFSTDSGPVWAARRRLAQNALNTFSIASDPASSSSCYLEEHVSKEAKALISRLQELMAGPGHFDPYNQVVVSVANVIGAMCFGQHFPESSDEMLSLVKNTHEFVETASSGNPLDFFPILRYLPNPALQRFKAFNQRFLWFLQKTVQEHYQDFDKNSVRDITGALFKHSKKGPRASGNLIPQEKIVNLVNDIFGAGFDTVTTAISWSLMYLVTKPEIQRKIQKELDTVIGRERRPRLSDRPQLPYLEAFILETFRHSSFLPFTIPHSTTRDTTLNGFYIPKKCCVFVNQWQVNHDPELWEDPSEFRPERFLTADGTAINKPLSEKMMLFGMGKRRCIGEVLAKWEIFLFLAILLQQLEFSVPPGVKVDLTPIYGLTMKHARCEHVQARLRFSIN
Chain of Cytochrome P450 2D6 (P10635 whole entry): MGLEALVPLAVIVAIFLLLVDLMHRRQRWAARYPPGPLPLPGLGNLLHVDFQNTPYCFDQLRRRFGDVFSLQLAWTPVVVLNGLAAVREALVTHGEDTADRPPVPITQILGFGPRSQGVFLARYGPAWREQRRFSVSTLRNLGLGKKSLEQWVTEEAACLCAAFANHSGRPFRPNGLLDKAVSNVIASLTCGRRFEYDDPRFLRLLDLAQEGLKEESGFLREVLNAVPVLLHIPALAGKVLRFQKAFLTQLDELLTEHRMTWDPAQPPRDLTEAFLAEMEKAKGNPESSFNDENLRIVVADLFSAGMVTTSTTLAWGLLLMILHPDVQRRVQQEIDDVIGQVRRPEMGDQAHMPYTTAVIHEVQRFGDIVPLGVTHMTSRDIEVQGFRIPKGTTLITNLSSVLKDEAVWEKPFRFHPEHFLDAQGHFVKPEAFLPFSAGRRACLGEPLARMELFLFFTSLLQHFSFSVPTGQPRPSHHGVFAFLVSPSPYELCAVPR
Chain of Cytochrome P450 1A1 (P00185 whole entry): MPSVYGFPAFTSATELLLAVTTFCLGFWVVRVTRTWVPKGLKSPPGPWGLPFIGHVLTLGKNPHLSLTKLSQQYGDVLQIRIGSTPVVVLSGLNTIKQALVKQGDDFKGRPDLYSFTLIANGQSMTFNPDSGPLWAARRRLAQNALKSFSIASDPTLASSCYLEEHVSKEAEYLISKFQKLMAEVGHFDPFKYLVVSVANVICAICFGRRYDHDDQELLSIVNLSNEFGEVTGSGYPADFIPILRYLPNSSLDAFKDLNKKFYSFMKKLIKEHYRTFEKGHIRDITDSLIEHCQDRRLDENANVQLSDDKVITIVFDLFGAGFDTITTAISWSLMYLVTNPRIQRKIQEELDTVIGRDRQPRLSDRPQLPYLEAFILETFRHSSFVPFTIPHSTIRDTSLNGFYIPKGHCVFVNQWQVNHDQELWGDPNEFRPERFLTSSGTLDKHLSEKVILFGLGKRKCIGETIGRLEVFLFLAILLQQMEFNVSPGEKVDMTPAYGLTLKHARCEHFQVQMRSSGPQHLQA

Row | Drug metabolism [15] | Drug metabolism [16] | Drug metabolism [17] | Drug metabolism [18] | Drug metabolism [19] | Drug metabolism [20] | Drug metabolism [21] | Drug metabolism [23] | Retention_time [24] | SMILES | further results
1 | – | – | – | – | – | – | – | – | – | CC1=C(CC(=O)O)c2cc(F)ccc2/C1=C\c1ccc([S@+](C)[O-])cc1 | Drug metabolism [1]: metabolite_not_detected; Drug metabolism [2]: metabolite_not_detected; Drug metabolism [3]: metabolite_not_detected; Drug metabolism [4]: 0 pmol/h; Drug metabolism [5]: 22 pmol/h; Drug metabolism [6]: metabolite_not_detected; Drug metabolism [7]: metabolite_detected; Drug metabolism [8]: metabolite_not_detected; Drug metabolism [9]: metabolite_not_detected; Activity [10]: Active; Drug metabolism [11]: 24 pmol/h; Drug metabolism [12]: 34 pmol/h; Drug metabolism [13]: 29 pmol/h; Activity [14]: Active
2 | metabolite_detected | metabolite_detected | metabolite_detected | metabolite_detected | metabolite_detected | metabolite_detected | metabolite_detected | metabolite_detected | 1.5 min | CC1=C(CC(=O)O)c2cc(F)ccc2/C1=C\c1ccc(S(C)(=O)=O)cc1 [EXISULIND] | Drug metabolism [22]: metabolite_detected
3 | metabolite_detected | metabolite_detected | metabolite_detected | metabolite_detected | metabolite_detected | metabolite_detected | metabolite_detected | metabolite_detected | 7.1 min | CSc1ccc(/C=C2/C(C)=C(CC(=O)O)c3cc(F)ccc32)cc1 [SULINDAC SULFIDE] | –
